A selection: hits, their analogues and other compounds. The true share with any hit is near 4%.
Cl transport mod: KCC2 cotransporter modulators, thallium flux, primary screen, cell-based, HEK293 KCC2, FluoZin-2 fluorescence, MLSMR. 190,000 compounds, 2.2% hits. Solute carrier family 12 member 5 (Homo sapiens), Q9H2X9. B-score of Tl+ flux slope (higher = more flux/activation; lower = inhibition) at 10 µM. AID 1456, 2008. KCC2 cells, thallium flux FluoZin-2 fluorescence;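 active means thallium flux slope and its plate-corrected score both differing from the plate sample mean at a set confidence after two filtering rounds, in either direction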;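 further: slope of fluorescence scaled to starting intensity during 10 to 20 s after thallium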
WT yeast gro inh: growth inhibition of WT strain, primary screen, mitochondrial fusion inhibitor project, WT and mutant strains, chemical genetic; mitochondrial fusion phenotypic screen; inhibition, % at 10 µM; 190,000 compounds, 2.1% hits; AID 1362, 2008; in the data active means inhibition above about 58%; tested in S. cerevisiae
b-catenin transl: modulators of beta-catenin nuclear translocation, primary screen, imaging, HeLa cells, immunofluorescence, high-content; nuclear translocation activity, % at 5 µM; 190,000 compounds, 0.3% hits;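 active means nuclear translocation activity above 50% at 5 µM, with a well cell count of 50 or more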;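 further: per-cell ratio of nuclear to cytoplasmic median beta-catenin stain intensity; plate controls were DMSO negative control for no effect and GSK-3 inhibitor IX positive control for full effect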
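assay system = human HeLa cells, endogenous beta-catenin | times = compound treatment 24 h, 37°C, 5% CO2 | detection = Anti-beta-catenin immunofluorescence on PFA-fixed, Triton-permeabilized cells, DAPI nuclei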
Pf gametocyte: late stage P. falciparum gametocyte viability inhibitors, primary screen, ATP luminescence, HTS. 150,000 compounds, 0.065% hits. P. falciparum stage V gametocytes, 24 h. inhibition, % at 10.9 µM. AID 743093, 2013;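 active means inhibition above the mean plus 3 SD of compounds within the control limits, set per campaign, cut at about 38% in these data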;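 further: 0% = DMSO wells and 100% = medium only without gametocytes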
MT stabilize HCS: microtubule stabilizers in HeLa cells, primary screen, imaging, high-content imaging | HeLa tubulin immunostaining HCS, 24 h; share of cells brighter than vehicle mean+2SD | % tubulin-high responders, % at 10 µM | 200,000 compounds, 0.83% hits;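 active means plate Z-score above 3 for both tubulin-high and condensed-nucleus cell shares, with cell loss under 80%, at 10 µM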;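 further: anti alpha tubulin signal scored within the nucleus-defined area of each cell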
* = called active by the depositor; · = no result shown.

SMILES | Cl transport mod | WT yeast gro inh | b-catenin transl | Pf gametocyte | MT stabilize HCS
Cc1ccc(NS(=O)(=O)c2ccc(-c3csc(C)n3)s2)c(C)c1 | -0.12 | · | 0 | 6 | ·
CCOc1ccc(NC(=S)N(Cc2ccc(N(C)C)cc2)Cc2ccco2)cc1 | -1.9 | 59* | · | · | 2
Cc1ccccc1NC(=S)NC(NC(=O)COc1ccccc1)C(Cl)(Cl)Cl (stereo unspecified) | · | -6 | 2 | · | 0
CCC(C)Sc1nnc(NC(=O)c2ccco2)s1 (stereo unspecified) | · | · | · | 10 | ·
Cc1cc(N/N=C/c2ccc(Cl)cc2Cl)nc(NCc2ccccc2)n1 | -1.6 | 83* | -1 | 8 | 3
COc1ccc(-c2[nH]ncc2-c2csc(C)n2)c(O)c1 | 1.1 | 9 | 0 | 39* | 10
COc1cccc(CNC(=O)Cn2cc([N+](=O)[O-])cn2)c1 | · | · | · | 1 | ·
COc1ccc(-c2n[nH]c(=S)n2-c2ccccc2C)cc1 | · | · | · | -24 | ·
CC(C)n1cc(/C=C2\NC(=O)N(c3cccc(Cl)c3)C2=O)c2ccccc21 | -0.16 | 0 | · | 15 | 22*
S=C(Nc1ccc(Nc2ccccc2)cc1)NC1CCCCCC1 | -0.03 | 81* | 0 | · | 8
COc1ccc(C2/C=C\CN(C(=O)C3CCCC3)[C@H](Cc3ccccc3)C(=O)N2Cc2ccc(F)cc2)cc1 (stereo partly specified) | -0.55 | · | 1 | 5 | ·
Fc1ccccc1-c1csc(=Nc2cccnc2)n1CCCn1ccnc1 | -0.61 | 19 | -2 | 1 | 2
O=C(COc1cccc(Cl)c1)NNC(=S)Nc1ccccc1 | 2.6 | 38 | -2 | -7 | 4
COc1ccc(S(=O)(=O)N/N=c2\oc3c(OC)cccc3cc2S(=O)(=O)c2ccc(C)cc2)cc1OC | -0.96 | -11 | -1 | 30 | 2
Cc1sc2nc(CSc3ccc([N+](=O)[O-])c(C(F)(F)F)c3)[nH]c(=O)c2c1C | 0.7 | -12 | 3 | · | 3
CCn1c(=O)cc(SCC(=O)NCc2ccco2)c2ccccc21 | -0.078 | · | 55* | · | 46*
O=C(COc1ccccc1[N+](=O)[O-])Nc1ccc(N2CCN(C(=O)c3cccs3)CC2)cc1 | -0.78 | 26 | 0 | 9 | 3
CN1C(=O)C(=O)N(CC(=O)N2CCc3ccccc32)C1=O | 0.032 | 6 | · | -30 | 4
Cc1cc(C(=O)CSc2nnc(-c3ccc(Cl)cc3)n2CC2CCCO2)c(C)n1C (stereo unspecified) | · | 68* | -1 | · | 3
COc1ccc2[nH]cc(CCNS(=O)(=O)c3ccc(C)cc3)c2c1 | -1.5 | · | 1 | 12 | ·
O=C1CC(c2cccc(Cl)c2)c2cc3c(cc2N1)CCC3 (stereo unspecified) | 0.045 | 8 | 0 | · | 32*
Cc1csc(NC(=O)CSc2nnc(NC(=O)COc3ccccc3)s2)n1 | 0.7 | 0 | 0 | 11 | 2
Cc1cc(C)c2[nH]c(=O)c(CN(CC3CCCO3)C(=S)Nc3ccccc3)cc2c1 (stereo unspecified) | 0.62 | 7 | -2 | 6 | 4
CCc1ccc(/C=C2/SC(=S)N(CC(=O)Nc3nc4ccccc4s3)C2=O)cc1 | 4.9* | 0 | 0 | · | 2
FC(F)(F)c1cnc(N2CCC(=NOCc3ccc(Cl)cc3)CC2)c(Cl)c1 | · | 63* | -1 | 1 | 3
SMILES | Cl transport mod | WT yeast gro inh | b-catenin transl | Pf gametocyte | MT stabilize HCS
COc1ccccc1NC(=O)c1csc(-n2nc(C)cc2C(F)(F)F)n1 | · | 11 | · | 1 | 6
Fc1ccc(NC(=S)NCc2ccccc2Cl)cc1 | -0.52 | 15 | -6 | -14 | 1
CCN(CC)c1nc(C#N)cc(-c2ccc(OC)cc2)n1 | 0.86 | 2 | -6 | · | 63*
O=C(COc1ccccc1C(=O)O)Nc1nc2ccc([N+](=O)[O-])cc2s1 | 1.2 | · | -1 | 10 | ·
Cc1cccc2[nH]c3c(N4CCC5(CC4)OCCO5)ncnc3c12 | -2 | -9 | 57* | 2 | 39*
C/C(CCc1ccc2c(c1)OCO2)=N\N=C1\NC(=O)CC(C(=O)Nc2ccc(Cl)cc2)S1 (stereo unspecified) | 0.08 | 73* | 3 | · | 1
COc1ccc(NC(=S)N(Cc2ccc(N(C)C)cc2)Cc2ccco2)cc1 | -1.5 | 11 | 2 | · | 7
O=C(Nc1ccc(C(F)(F)F)cc1)c1cc(S(=O)(=O)NCC2COc3ccccc3O2)ccc1F (stereo unspecified) | -0.21 | 82* | -1 | 16 | 2
CSc1nc(Sc2ccccc2)c2ccccc2n1 | · | 37 | -1 | · | 2
CCc1ccc(OC)c(-c2csc(N)n2)c1 | -3 | 58* | 1 | · | 3
Oc1[nH]c2ccccc2c1N=NC(=S)NCCc1ccccc1 | 20* | 55 | 0 | 7 | 3
C=CCNC(=S)Nc1sc2c(c1C(=O)OCC)CC(C(C)C)OC2 (stereo unspecified) | 32* | 10 | 1 | 12 | 1
Cc1ccsc1/C=N/NC(=S)NCCc1ccccc1 | 3.6 | 69* | -1 | 0 | 4
Cc1ccc(Cn2c(=N)n(CC(=O)c3ccccc3)c3ccccc32)cc1 | 0.048 | 50 | 2 | 9 | 2
S=c1[nH]nc(COc2ccccc2)n1C1CCCCC1 | 12* | 41 | · | -20 | 1
CCC(C)Nc1c([N+](=O)[O-])cc(C)cc1[N+](=O)[O-] (stereo unspecified) | · | 67* | · | · | 1
O=C(Nc1ccc(Cl)c(S(=O)(=O)Nc2ccccc2Cl)c1)c1cccs1 | -0.92 | 84* | · | · | 4
CC(C)(C)c1cc(OC(=O)c2ccccc2F)ccc1O | · | 72* | -1 | · | 3
O=C(O)C1CC=CCC1C(=O)NCCc1cccc(Cl)c1 (stereo unspecified) | 0.76 | -6 | · | · | 2
Cc1ccnc(N/C=C(/NC(=O)c2ccccc2)C(=O)N/N=C\c2ccc(Cl)cc2)n1 | -0.77 | · | 0 | -4 | ·
CCNC(=S)N/N=C/c1cc(C)ccc1C | 3.2 | 19 | 3 | 9 | 3
O=C(CCn1cnc2ccccc2c1=O)Nc1cccc(Cl)c1Cl | -0.4 | -8 | 1 | 11 | 4
NC(=S)n1[nH]c(-c2ccc([N+](=O)[O-])cc2)c(N=Nc2cccc([N+](=O)[O-])c2)c1=O | -2 | 23 | 4 | -5 | 4
COc1ccc(S(=O)(=O)NCC2CCCN(C(=O)CSC)C2)cc1 (stereo unspecified) | · | · | · | -12 | ·
COc1cscc1C(=O)O | -0.2 | · | 2 | -5 | ·
Cn1cnc([N+](=O)[O-])c1Sc1ncn[nH]1 | 0.069 | · | 0 | · | ·
COc1ccc(OCC(=O)NNc2c3ccccc3nc3ccccc23)cc1 | · | 64* | 8 | -2 | 1

Bioassay records: PubChem BioAssay, several laboratories
